Reference: ChEMBL document CHEMBL3120138, “Glucocorticoid receptor modulators informed by crystallography lead to a new rationale for receptor selectivity, function, and implications for structure-based design” (J Med Chem, 2014)
The source made the active and inactive calls. The rule behind the calls is not given here.

Experiments:
Glucocorticoid receptor = biological target: T1, Glucocorticoid receptor (Homo sapiens, UniProt P04150); test: Displacement of [3H]-dexamethasone from human glucocorticoid receptor expressed in HEK293 cells; type: cell-based
T1 sequence (P04150 whole entry): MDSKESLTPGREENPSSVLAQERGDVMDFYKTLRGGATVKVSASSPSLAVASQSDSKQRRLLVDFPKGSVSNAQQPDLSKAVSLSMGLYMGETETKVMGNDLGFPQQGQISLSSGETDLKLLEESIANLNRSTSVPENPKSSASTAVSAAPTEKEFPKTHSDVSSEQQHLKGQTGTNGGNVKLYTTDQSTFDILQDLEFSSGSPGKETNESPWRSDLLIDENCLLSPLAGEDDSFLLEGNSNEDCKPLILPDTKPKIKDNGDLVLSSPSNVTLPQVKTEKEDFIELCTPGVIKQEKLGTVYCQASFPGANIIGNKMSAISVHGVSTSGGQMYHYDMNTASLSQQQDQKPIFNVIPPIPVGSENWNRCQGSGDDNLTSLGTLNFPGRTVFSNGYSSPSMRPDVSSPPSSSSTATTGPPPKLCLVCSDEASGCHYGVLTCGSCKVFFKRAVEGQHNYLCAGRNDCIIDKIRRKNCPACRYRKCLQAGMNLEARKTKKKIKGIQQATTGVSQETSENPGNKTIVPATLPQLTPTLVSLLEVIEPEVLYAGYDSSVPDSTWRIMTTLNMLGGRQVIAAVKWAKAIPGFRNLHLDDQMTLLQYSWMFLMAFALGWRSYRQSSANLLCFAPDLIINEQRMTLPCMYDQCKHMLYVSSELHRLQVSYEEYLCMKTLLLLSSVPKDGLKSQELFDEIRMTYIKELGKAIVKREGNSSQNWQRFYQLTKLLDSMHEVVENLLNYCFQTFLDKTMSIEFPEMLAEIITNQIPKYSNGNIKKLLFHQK

Rattus norvegicus [1] = test: Antiinflammatory activity in Lewis rat collagen-induced arthritis model assessed as reduction in ankle diameter at 10 mg/kg, po administered for 15 days measured during compound dosing; type: functional, organism-based; parameters: dose 10 mg/kg
In short: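 Female Lewis rats received collagen injected at the tail base, and disease developed over 14 d. Responding rats (groups of n = 10) were then dosed orally once daily for the next 15 d. Ankle/paw diameter was measured throughout the live phase and summarised as AUC. Hindpaw histology was scored blind from 0 (normal) to 5 (vehicle-level). Statistics used Student's t test vs vehicle, p < 0.01.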

Rattus norvegicus [2] = test: Antiinflammatory activity in po dosed Sprague-Dawley rat assessed as inhibition of carrageenan-induced IL-1beta secretion incubated for 2 hrs prior to carrageenan challenge measured after 5 hrs by ELISA; type: functional
In short: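 Male Sprague-Dawley rats (n = 5/group) were dosed at t = 0, and carrageenan was injected into the rear footpad at 2 h. At 5 h the animals were euthanised and the hindpaws weighed to measure edema. Paw exudate was assayed for IL-1β by ELISA.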

Rattus norvegicus [3] = test: Antiinflammatory activity in po dosed Sprague-Dawley rat assessed as inhibition of carrageenan-induced paw edema incubated for 2 hrs prior to carrageenan challenge measured after 5 hrs […]; type: functional
[4] = Antiinflammatory activity in PMA-differentiated human U937 cells assessed as inhibition of LPS-induced TNFalpha production incubated for 60 mins prior to LPS challenge measured after 24 hrs; type: functional, cell-based; details: U-937
In short: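 U-937 cells (100 000/well) were differentiated with 20 nM PMA overnight at 37 °C, then refed with PMA-free medium. Cells were pretreated with compound for 60 min, then stimulated with LPS (stock 400 ng/mL) for 24 h at 37 °C. Secreted TNFα was measured by EIA/RIA. Ten-point half-log dilutions were used, each concentration in triplicate.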

[5] = Antiinflammatory activity in human CCD-39SK cells assessed as inhibition of IL-1beta-induced IL-6 production incubated for 60 mins prior to IL-1beta induction measured after 24 hrs; type: functional, cell-based
In short: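 CCD-39SK fibroblasts (20 000/well) were grown in MEM with 2% charcoal/dextran-treated FBS. Cells were pretreated with compound for 60 min, then stimulated with rhIL-1β (1 ng/mL final) for 24 h at 37 °C. IL-6 in clarified supernatant was measured. […] Ten-point half-log dilutions were used, each in triplicate.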

[6] = biological target: T2, Glucocorticoid receptor (Homo sapiens) (UniProt P04150); test: Transactivation of human glucocorticoid receptor expressed in HEK293 cells at 10 uM after 24 hrs by luciferase reporter gene assay relative to control; type: cell-based
T2 sequence (whole entry): T1 sequence (P04150 whole entry)
In short: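 HEK293 cells were transfected in DMEM with 5% charcoal-stripped FBS, using a CMV-hGR plasmid and a luciferase reporter driven by 2×GRE plus the TK promoter. After overnight incubation, cells were replated and exposed to compound for 24 h, then lysed for luciferase readout.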

[7] = biological target: T3, Mineralocorticoid receptor (Homo sapiens, UniProt P08235); test: Displacement of [3H]-aldosterone from human mineralocorticoid receptor expressed in HEK293 cells; type: cell-based
T3 sequence (P08235 whole entry): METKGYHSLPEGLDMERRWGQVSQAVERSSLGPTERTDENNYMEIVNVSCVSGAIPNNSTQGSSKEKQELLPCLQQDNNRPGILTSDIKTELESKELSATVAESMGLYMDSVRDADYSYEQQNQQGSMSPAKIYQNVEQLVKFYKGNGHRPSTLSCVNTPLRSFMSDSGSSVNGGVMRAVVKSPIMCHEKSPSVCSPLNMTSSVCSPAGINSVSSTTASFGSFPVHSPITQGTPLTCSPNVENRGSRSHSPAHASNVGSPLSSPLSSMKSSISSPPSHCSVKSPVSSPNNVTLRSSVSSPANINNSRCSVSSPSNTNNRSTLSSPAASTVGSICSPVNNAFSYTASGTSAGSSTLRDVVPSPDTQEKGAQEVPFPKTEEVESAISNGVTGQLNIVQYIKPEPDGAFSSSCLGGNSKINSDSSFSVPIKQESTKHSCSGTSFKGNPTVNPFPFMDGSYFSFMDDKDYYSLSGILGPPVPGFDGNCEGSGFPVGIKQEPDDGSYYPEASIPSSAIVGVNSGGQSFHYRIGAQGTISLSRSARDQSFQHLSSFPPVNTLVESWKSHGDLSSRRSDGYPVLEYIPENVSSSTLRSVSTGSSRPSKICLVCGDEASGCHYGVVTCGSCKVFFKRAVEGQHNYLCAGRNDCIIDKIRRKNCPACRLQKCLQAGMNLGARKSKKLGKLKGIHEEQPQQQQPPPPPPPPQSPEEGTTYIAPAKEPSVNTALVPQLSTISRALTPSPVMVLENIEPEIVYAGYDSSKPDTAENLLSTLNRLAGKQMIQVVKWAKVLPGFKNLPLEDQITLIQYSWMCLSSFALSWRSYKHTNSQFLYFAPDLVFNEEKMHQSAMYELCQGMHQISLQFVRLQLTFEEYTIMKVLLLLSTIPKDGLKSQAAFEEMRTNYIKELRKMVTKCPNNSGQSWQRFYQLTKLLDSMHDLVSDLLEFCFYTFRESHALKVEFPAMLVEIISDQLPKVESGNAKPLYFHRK
In short: (§1)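 Competition binding used lysates of HEK293 cells overexpressing the human receptor. The tracer was ³H-aldosterone for MR and ³H-methyltrienolone for PR. Competitor was tested from 0.01 nM to 10 μM. IC50 was converted to Ki by Cheng–Prusoff. Values are means of at least three experiments, each run in triplicate.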

Progesterone receptor = biological target: T4, Progesterone receptor (Homo sapiens, UniProt P06401); test: Displacement of [3H]-methyltrienolone from human progesterone receptor expressed in HEK293 cells; type: cell-based; in short: as §1
T4 sequence (P06401 whole entry): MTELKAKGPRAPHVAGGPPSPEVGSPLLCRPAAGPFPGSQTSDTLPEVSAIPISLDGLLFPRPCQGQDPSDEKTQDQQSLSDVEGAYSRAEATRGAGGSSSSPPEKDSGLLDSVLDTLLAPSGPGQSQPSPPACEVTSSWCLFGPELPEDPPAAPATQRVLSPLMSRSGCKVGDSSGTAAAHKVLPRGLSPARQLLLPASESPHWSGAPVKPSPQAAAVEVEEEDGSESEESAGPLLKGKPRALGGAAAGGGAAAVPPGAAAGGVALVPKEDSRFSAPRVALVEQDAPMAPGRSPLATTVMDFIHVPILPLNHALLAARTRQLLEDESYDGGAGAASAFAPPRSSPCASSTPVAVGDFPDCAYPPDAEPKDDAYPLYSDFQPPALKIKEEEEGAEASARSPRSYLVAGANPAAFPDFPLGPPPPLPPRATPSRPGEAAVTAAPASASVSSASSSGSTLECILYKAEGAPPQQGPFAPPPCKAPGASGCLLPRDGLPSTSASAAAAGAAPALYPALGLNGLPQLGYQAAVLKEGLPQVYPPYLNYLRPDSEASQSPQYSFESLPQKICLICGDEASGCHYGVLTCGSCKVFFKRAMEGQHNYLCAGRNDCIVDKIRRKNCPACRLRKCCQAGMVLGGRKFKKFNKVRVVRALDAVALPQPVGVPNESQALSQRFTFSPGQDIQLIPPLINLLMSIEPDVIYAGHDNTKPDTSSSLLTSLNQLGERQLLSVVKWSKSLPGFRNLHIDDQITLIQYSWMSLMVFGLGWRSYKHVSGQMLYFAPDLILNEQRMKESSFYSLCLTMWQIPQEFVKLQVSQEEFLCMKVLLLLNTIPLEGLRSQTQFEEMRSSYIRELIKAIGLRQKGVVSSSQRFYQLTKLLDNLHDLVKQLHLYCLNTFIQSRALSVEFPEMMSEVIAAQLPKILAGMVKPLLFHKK

SMILES: C(=C1c2ccccc2CCc2ccccc21)c1ccccc1
- Ki (Glucocorticoid receptor): > 100 nM

SMILES: CNS(=O)(=O)c1cccc(C=C2c3ccccc3CCc3ccccc32)c1
- Ki (Glucocorticoid receptor): > 100 nM

SMILES: CS(=O)(=O)Nc1ccccc1C=C1c2ccccc2CCc2ccccc21
- Ki (Glucocorticoid receptor): > 100 nM

SMILES: CS(=O)(=O)Nc1ccc(C=C2c3ccccc3CCc3ccccc32)cc1
- Ki (Glucocorticoid receptor): > 100 nM

SMILES: CCOc1cccc2c1/C(=C(/CC)c1cccc(N(CC)S(C)(=O)=O)c1)c1ccccc1OC2
- Ki (Glucocorticoid receptor): > 100 nM

SMILES: C[C@]12C=CC(=O)C=C1CC[C@@H]1[C@@H]2[C@@H](O)C[C@@]2(C)[C@H]1CC[C@]2(O)C(=O)CO [PREDNISOLONE]
- Activity (Rattus norvegicus [1]): Active
- ED50 (Rattus norvegicus [2]): 0.31 mg/kg
- ED50 (Rattus norvegicus [3]): 7.6 mg/kg
- IC50 [4]: 8.2 nM
- IC50 [5]: 7.26 nM
- Efficacy [6]: 114%
- Ki [7]: 0.29 nM

SMILES: Nc1cccc(C=C2c3ccccc3CCc3ccccc32)c1
- Ki (Glucocorticoid receptor): > 100 nM

SMILES: C[C@@H]1C[C@H]2[C@@H]3CCC4=CC(=O)C=C[C@]4(C)[C@@]3(F)[C@@H](O)C[C@]2(C)[C@@]1(O)C(=O)CO [DEXAMETHASONE]
- Ki (Progesterone receptor): 561 nM
